Test results: ChEMBL document CHEMBL1132342, “Novel hypotensive agents from Verbesina caracasana. 6. Synthesis and pharmacology of caracasandiamide” (1999)

Assays:
Rattus norvegicus [1] = assay: Change in systolic blood pressure after iv administration of 400 ug/Kg in the presence of acetylcholine (agonist) in anesthetized rats; assay type: functional, Artery
Method in brief: (§1)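 Anesthetized male Wistar rats, two groups of 8, received 400 or 1600 µg/kg iv. Before and after this dose, iv agonist challenges were given: noradrenaline 1 µg/kg, adrenaline, acetylcholine 2.50 µg/kg, or isoprenaline. Systolic/diastolic BP, heart rate and dP/dt responses were recorded before (control) and after dosing; significance was set at p < 0.05 versus control.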

Rattus norvegicus [2] = assay: Change in systolic blood pressure after iv administration of 400 ug/Kg in the presence of adrenaline (agonist) in anesthetized rats; assay type: functional, Artery; method in brief: as §1
Rattus norvegicus [3] = assay: Change in systolic blood pressure after iv administration of 200 ug/Kg in anesthetized rats; assay type: functional, Artery
Method in brief: (§2)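 Male Wistar rats (299 ± 3 g) were anesthetized with ethylurethane ip, tracheally cannulated and breathing spontaneously, at 37 °C, and stabilized for 60 min. Doses of 50-3200 µg/kg (ratio 2.0) in saline were injected by femoral vein, 50 µL each. Recordings: femoral arterial BP, electromagnetic abdominal-aortic flow, SV from integrated pulsatile flow, polygraphic RF. Peak changes, mean ± SE, n = 12 (n = 7 at 3200).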

Rattus norvegicus [4] = assay: Maximum rate of rise of the left ventricular isovolumetric pressure was measured after iv administration of 800 ug/Kg in anesthetized rats; assay type: functional, Heart left ventricle
Method in brief: (§3)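 Urethane-anesthetized (10% w/v, […] ip in saline) adult male Wistar rats, trachea cannulated, breathing spontaneously, 37 °C. Femoral artery catheter for blood pressure, femoral vein for dosing. Sequential iv doses 50–3200 µg/kg (ratio 2.0) in saline, each given after parameters returned to baseline. Peak changes recorded; means ± SE, n = 12 (n = 7 at 3200 µg/kg).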

Rattus norvegicus [5] = assay: Change in mean aortic flow after iv administration of 400 ug/Kg in anesthetized rats; assay type: functional; method in brief: as §2
Rattus norvegicus [6] = assay: Change in heart rate after iv administration of 1600 ug/Kg in the presence of acetylcholine (agonist) in anesthetized rats; assay type: functional
Method in brief: (§4)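 Urethane-anesthetized male Wistar rats (16 rats, two equal groups) received 400 or 1600 µg/kg compound iv. Cardiovascular responses to iv agonist boluses (noradrenaline 1 µg/kg, acetylcholine 2.50 µg/kg, adrenaline, isoprenaline) were measured before and after compound dosing. Peak responses are given as mean ± SE; p < 0.05 versus control mean.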

Rattus norvegicus [7] = assay: Maximum rate of rise of the left ventricular isovolumetric pressure after iv administration of 400 ug/Kg compound (treatment with hexamethonium (5 mg/Kg, iv)in anesthetized rats; assay type: functional, Heart left ventricle
Method in brief: (§5)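 Anesthetized rats, n = 6 per group, received iv doses of 200–1600 µg/kg (ratio 2.0) either alone (control) or under pretreatment: continuous iv papaverine infusion 1 mg/kg/min, reserpine 5 mg/kg/day ip for 2 days, or hexamethonium 5 mg/kg iv. Peak changes in BP, heart rate and dP/dt recorded; means ± SE, p < 0.05 versus control.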

Rattus norvegicus [8] = assay: Change in heart rate after iv administration of 400 ug/Kg in the presence of noradrenaline (agonist) in anesthetized rats; assay type: functional
Rattus norvegicus [9] = assay: Change in stroke volume after iv administration of 100 ug/Kg in anesthetized rats; assay type: functional; method in brief: as §2
Rattus norvegicus [10] = assay: Change in systolic blood pressure after iv administration of 50 ug/Kg in anesthetized rats; assay type: functional, Artery; method in brief: as §3
Rattus norvegicus [11] = assay: Change in heart rate after iv administration of 100 ug/Kg in anesthetized rats; assay type: functional
Method in brief: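 Adult male Wistar rats under ip ethylurethane (10% w/v in saline, 1 mL/kg) with tracheal cannula and spontaneous breathing, kept at 37 °C. Arterial BP was recorded by femoral artery catheter; compound in saline (50 µL) was given via femoral vein at 50–3200 µg/kg, ratio 2.0. Peak change is given as mean ± SE, n = 12 (n = 7 at 3200 µg/kg).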

Rattus norvegicus [12] = assay: Change in heart rate after iv administration of 1600 ug/Kg in the presence of isoprenaline (agonist) in anesthetized rats; assay type: functional; method in brief: as §4
Rattus norvegicus [13] = assay: Change in heart rate after iv administration of 4.12 uM/kg in anesthetized rats; assay type: functional
Rattus norvegicus [14] = assay: Change in stroke volume after iv administration of 50 ug/Kgg in anesthetized rats; assay type: functional; method in brief: as §2
Rattus norvegicus [15] = assay: Maximum rate of rise of the left ventricular isovolumetric pressure was measured after iv administration of 400 ug/Kg in the presence of isoprenaline (agonist) in anesthetized rats; assay type: functional, Heart left ventricle; method in brief: as §1
Rattus norvegicus [16] = assay: Change in diastolic blood pressure after iv administration of 1600 ug/Kg in the presence of adrenaline (agonist) in anesthetized rats; assay type: functional, Artery; method in brief: as §4
Rattus norvegicus [17] = assay: Maximum rate of rise of the left ventricular isovolumetric pressure after iv administration of 1600 ug/Kg compound (treatment with reserpine(5 mg/kg/day for 2 days, ip)in anesthetized rats; assay type: functional, Heart left ventricle; method in brief: as §5
Rattus norvegicus [18] = assay: Change in systolic blood pressure after iv administration of 4.12 uM/kg in anesthetized rats; assay type: functional, Artery
Method in brief: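 Doses were 4.12 µM/kg (two agents), guanethidine 25, clonidine 0.108, hexamethonium 12, reserpine 8, papaverine 5 and histamine […]. Peak changes in systolic BP or HR were recorded.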

Rattus norvegicus [19] = assay: Change in stroke volume after iv administration of 1600 ug/Kg in anesthetized rats; assay type: functional; method in brief: as §2
Rattus norvegicus [20] = assay: Change in diastolic blood pressure after iv administration of 800 ug/Kg compound (treatment with reserpine(5 mg/kg/day for 2 days, ip)in anesthetized rats; assay type: functional, Artery
Method in brief: (§6)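 In anesthetized male Wistar rats, responses to iv compound (200–1600 µg/kg, ratio 2.0) were measured alone and under three pretreatments: continuous iv papaverine infusion (1 mg/kg/min), ip reserpine (5 mg/kg/day for 2 days), or iv hexamethonium (5 mg/kg). Peak changes are given as mean ± SE, n = 6 per group; p < 0.05 versus control.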

Rattus norvegicus [21] = assay: Change in heart rate after iv administration of 800 ug/kg compound (treatment with reserpine(5 mg/kg/day for 2 days, ip))in anesthetized rats; assay type: functional
Method in brief: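 Urethane-anesthetized male Wistar rats, 6 per group, received iv doses of 200-1600 µg/kg (ratio 2.0) given alone or under a pretreatment. Pretreatments were continuous iv papaverine infusion (1 mg/kg/min), reserpine 5 mg/kg/day ip for 2 days, or hexamethonium 5 mg/kg iv. Peak changes in femoral arterial BP and HR were recorded; values are mean ± SE.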

Rattus norvegicus [22] = assay: Change in heart rate after iv administration of 1600 ug/kg compound (treatment with papaverine(1 mg/kg/min, iv))in anesthetized rats; assay type: functional; method in brief: as §6
Rattus norvegicus [23] = assay: Change in diastolic blood pressure after iv administration of 4.12 uM/kg in anesthetized rats; assay type: functional, Artery
Rattus norvegicus [24] = assay: Change in stroke volume after iv administration of 3200 ug/Kg in anesthetized rats; assay type: functional; method in brief: as §2
Rattus norvegicus [25] = assay: Maximum rate of rise of the left ventricular isovolumetric pressure was measured after iv administration of 4.12 uM/kg in anesthetized rats; ratio given for dP/dt; assay type: functional, Heart left ventricle
Rattus norvegicus [26] = assay: Change in diastolic blood pressure after iv administration of 400 ug/Kg in the presence of adrenaline (agonist) in anesthetized rats; assay type: functional, Artery; method in brief: as §4

COc1ccc(C2C(c3ccc(OC)c(OC)c3)[C@H](C(=O)NCCCC/N=C(\N)NCC=C(C)C)[C@@H]2C(=O)NCCCC/N=C(\N)NCC=C(C)C)cc1OC (stereo partly drawn) [CARACASANDIAMIDE]
BP (Rattus norvegicus [1]): -27 mmHg
BP (Rattus norvegicus [2]): 21 mmHg
BP (Rattus norvegicus [3]): -14 mmHg
Change in BP (Rattus norvegicus [3]): -13%
Change in dP/dt (Rattus norvegicus [4]): 54%
dP/dt (Rattus norvegicus [4]): 3282 mmHg s-1
Mean aortic flow (Rattus norvegicus [5]): -14 mL/min
Heart rate (Rattus norvegicus [6]): -34 beats min-1
dP/dt (Rattus norvegicus [7]): 3938 mmHg s-1
Heart rate (Rattus norvegicus [8]): 23 beats min-1
Change in stroke volume (Rattus norvegicus [9]): 10%
Stroke volume (Rattus norvegicus [9]): 20 µL
BP (Rattus norvegicus [10]): 17 mmHg
Change in BP (Rattus norvegicus [10]): 16%
Change in heart rate (Rattus norvegicus [11]): -3%
Heart rate (Rattus norvegicus [11]): -10 beats min-1
Heart rate (Rattus norvegicus [12]): 79 beats min-1
Heart rate (Rattus norvegicus [13]): -35 beats min-1
Stroke volume (Rattus norvegicus [14]): 73 µL
dP/dt (Rattus norvegicus [15]): 13696 mmHg s-1
BP (Rattus norvegicus [16]): 3 mmHg
dP/dt (Rattus norvegicus [17]): 1238 mmHg s-1
BP (Rattus norvegicus [18]): -43 mmHg
Change in stroke volume (Rattus norvegicus [19]): -48%
Stroke volume (Rattus norvegicus [19]): -97 µL
BP (Rattus norvegicus [20]): -12 mmHg
Heart rate (Rattus norvegicus [21]): -9 beats min-1
Heart rate (Rattus norvegicus [22]): -31 beats min-1
BP (Rattus norvegicus [23]): -47 mmHg
Change in stroke volume (Rattus norvegicus [24]): -58%
Stroke volume (Rattus norvegicus [24]): -117 µL
dP/dt (Rattus norvegicus [25]): 3990 mmHg s-1
BP (Rattus norvegicus [26]): 5 mmHg
